Test results from paper PMC4887080 (Journal of nuclear medicine : official publication, Society …, 2016).

Assays:
[1] = Human radiation dose estimates extrapolated from mouse biodistribution; format: in vivo, BALB/c mice, scaled to adult human male model
In short: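 64Cu tracer biodistribution in normal BALB/c mice given 0.78 MBq. Organs were collected at 1, 2, 4, 12, 24 and 48 h, and %ID/g was decay-corrected. A final group was housed in metabolic cages to collect urine and feces. Organ residence times (2-h void; 1-h void scenario also run) were scaled to human organ weight for the adult male model. Maximum injection assumes a 50 mGy bladder-wall limit. Mean ± SD.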

[2] = format: in vivo, BALB/c mice
In short: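 BALB/c mice received 0.78 MBq of 64Cu tracer, with sampling at 1, 2, 4, 12, 24 and 48 h. The last group was kept in metabolic cages to collect excreted urine and feces. Time–activity curves for urine excretion and blood clearance were built as percentage injected activity. Urine residence time used a 1-h void assumption.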

[3] = target: T1, VLA-4 (Mus musculus, UniProt P09055+Q00651); format: in vivo, KaLwRij mouse
[4] = target: T1, VLA-4; experiment: PET uptake in tumor-free α4 -/- mice vs wild-type KaLwRij mice; format: in vivo; conditions: tumor-free α4 -/- mice compared with age-matched wild-type KaLwRij mice
[5] = test system: human MM cell lines H929, RPMI-8226, OPM2; experiment: Flow cytometry binding of LLP2A-Cy5 to human MM cell lines; format: cell-based
[6] = test system: VLA-4-positive 5TGM1-GFP murine myeloma cells; experiment: Flow cytometry binding of LLP2A-Cy5 to 5TGM1-GFP cells; format: cell-based, mouse; conditions: coincubated at similar concentrations, P < 0.05

T1 sequence (Q00651 40-1039 limits assumed): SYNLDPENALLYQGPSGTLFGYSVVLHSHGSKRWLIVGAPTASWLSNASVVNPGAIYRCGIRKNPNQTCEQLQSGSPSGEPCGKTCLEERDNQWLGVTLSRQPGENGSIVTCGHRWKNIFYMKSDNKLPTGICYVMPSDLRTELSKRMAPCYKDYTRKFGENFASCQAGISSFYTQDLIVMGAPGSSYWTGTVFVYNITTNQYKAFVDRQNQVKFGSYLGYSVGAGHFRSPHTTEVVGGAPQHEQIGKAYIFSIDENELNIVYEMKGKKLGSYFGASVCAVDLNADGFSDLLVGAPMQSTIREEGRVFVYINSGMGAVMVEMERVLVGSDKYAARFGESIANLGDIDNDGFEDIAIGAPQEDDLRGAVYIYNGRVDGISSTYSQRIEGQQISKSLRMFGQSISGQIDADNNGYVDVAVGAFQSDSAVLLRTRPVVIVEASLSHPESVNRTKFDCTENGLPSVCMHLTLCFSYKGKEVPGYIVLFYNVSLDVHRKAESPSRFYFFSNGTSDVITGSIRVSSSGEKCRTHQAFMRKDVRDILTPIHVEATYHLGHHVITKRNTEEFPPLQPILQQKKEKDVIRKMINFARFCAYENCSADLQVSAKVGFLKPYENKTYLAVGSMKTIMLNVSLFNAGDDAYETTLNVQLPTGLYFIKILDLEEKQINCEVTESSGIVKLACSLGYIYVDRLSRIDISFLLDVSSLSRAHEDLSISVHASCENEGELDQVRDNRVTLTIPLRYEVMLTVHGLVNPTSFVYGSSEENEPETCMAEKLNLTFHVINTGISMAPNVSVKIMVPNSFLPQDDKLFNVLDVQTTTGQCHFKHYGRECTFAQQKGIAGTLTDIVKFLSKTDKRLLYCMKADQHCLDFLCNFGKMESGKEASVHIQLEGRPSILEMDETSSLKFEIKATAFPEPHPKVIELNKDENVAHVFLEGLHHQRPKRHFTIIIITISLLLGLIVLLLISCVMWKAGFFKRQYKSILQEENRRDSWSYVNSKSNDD
T1 sequence (P09055 21-798): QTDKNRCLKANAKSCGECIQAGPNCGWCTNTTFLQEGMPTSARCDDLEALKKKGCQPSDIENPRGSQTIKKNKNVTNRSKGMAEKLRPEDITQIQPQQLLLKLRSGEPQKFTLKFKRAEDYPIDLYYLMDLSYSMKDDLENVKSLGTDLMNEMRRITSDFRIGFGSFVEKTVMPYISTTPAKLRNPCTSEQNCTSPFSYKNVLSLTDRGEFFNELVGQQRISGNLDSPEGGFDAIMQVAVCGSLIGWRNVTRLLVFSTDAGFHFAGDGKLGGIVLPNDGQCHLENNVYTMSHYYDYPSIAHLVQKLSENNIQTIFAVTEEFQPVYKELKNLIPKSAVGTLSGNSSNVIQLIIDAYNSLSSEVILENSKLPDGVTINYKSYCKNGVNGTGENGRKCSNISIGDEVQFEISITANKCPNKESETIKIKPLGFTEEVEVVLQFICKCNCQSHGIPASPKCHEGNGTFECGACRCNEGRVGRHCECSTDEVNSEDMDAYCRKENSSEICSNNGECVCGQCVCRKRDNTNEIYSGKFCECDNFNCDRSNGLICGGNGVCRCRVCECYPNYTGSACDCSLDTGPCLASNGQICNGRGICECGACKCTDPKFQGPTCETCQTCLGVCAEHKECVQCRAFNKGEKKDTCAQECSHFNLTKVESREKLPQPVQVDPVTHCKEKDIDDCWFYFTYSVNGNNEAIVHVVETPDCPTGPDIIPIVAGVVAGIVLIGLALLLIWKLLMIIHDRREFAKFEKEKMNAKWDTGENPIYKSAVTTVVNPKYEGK

**Q.** For “^64Cu-CB-TE1A1P-PEG4-LLP2A [^64Cu-LLP2A]”, which Bladder dose ([1]; 1-h bladder-voiding interval) is on record?
**A.** 0.094 mGy/MBq

**Q.** And the Red marrow dose ([1]; 1-h bladder-voiding interval)?
**A.** 0.005 mGy/MBq

**Q.** And the “Human radiation dose estimate, urinary bladder wall (dose-limiting organ)” value ([1]; as stated in abstract and discussion, void interval not stated)?
**A.** 0.200 mGy/MBq

**Q.** What about the “Human radiation dose estimate, red marrow” value ([1]; as stated in abstract, void interval not stated) of the same compound?
**A.** 0.006 mGy/MBq

**Q.** And the Maximum injection ([1]; assuming maximum permissible dose of 50 mGy to the bladder wall)?
**A.** 532 MBq

**Q.** What about the “Urine excreted, expressed as residence time” value ([2]; 1-h void assumption) of the same compound?
**A.** 14.01 h

**Q.** And the “Blood clearance half-life, fast component” value ([2]; dual-exponential fit of blood time-activity curve, mice)?
**A.** 6 min

**Q.** And the “Residence time from area under the curve of urine data” value ([2]; urine collected in metabolic cages)?
**A.** 14.46 h

**Q.** What about the “Tumor uptake when coinjected with blocker” value ([3]; coinjected with a 200-fold excess of cold-LLP2A) of the same compound?
**A.** reduced to the background levels

**Q.** And the Tumor uptake ([3]; subcutaneous 5TGM1-GFP model, i.v. injection of 0.48 MBq, PET at 24 h)?
**A.** excellent tumor uptake

**Q.** And the “Uptake in the spleen of α4 -/- mice” value [4]?
**A.** negligible uptake

**Q.** For `Cc1ccccc1NC(=O)Nc1ccc(CC(=O)N(C)[C@@H](CC(C)C)C(=O)NCC[C@H](NC(=O)[C@@H]2CCCN2S(=O)(=O)c2cc(Cl)cc(Cl)c2)C(=O)O)cc1` [BIO5192], which “Effect on LLP2A-Cy5 cell binding” value [5] is on record?
**A.** blocked

**Q.** With `CCOCc1cc(OC)c(-c2ccc(C[C@H](NC(=O)c3c(F)cccc3F)C(=O)O)cc2)c(OC)c1` [firategrast] as the compound, how does the “Effect of competitor on LLP2A-Cy5 cell binding” value [6] read?
**A.** competitively inhibited
